Measured values from ChEMBL document CHEMBL4270548, “Discovery of a potent glucokinase activator with a favorable liver and pancreas distribution pattern for the treatment of type 2 diabetes mellitus” (Eur J Med Chem, 2018).
Values after ≈ are worked out from the molar mass of the structure shown. Active and inactive are the calls of the source. The calls are words filed in the database; no cut-off is given here.

What was measured:
[1] = Aqueous solubility of the compound in phosphate buffered saline at pH 7.4 at 8 to 2000 uM by nephelometric method; type: physicochemical
How it was run: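 Compound serial dilutions (8 µM–2 mM, before addition to buffer) transferred into PBS pH 7.4 (5 µL into 95 µL). Solubility read by nephelometry. Only wells with blank below mean blank + 2SD were used.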

[2] = molecular target: T1, Hexokinase-4 (Homo sapiens) (UniProt P35557); assay: Activation of human glucokinase assessed as conversion of D-glucose to D-glucose-6-phosphate at 10 uM preincubated for 10 mins […] measured for 5 mins at 30 secs time interval by G6PDH/NADP coupled assay relative to RO0281675
T1 sequence (whole entry): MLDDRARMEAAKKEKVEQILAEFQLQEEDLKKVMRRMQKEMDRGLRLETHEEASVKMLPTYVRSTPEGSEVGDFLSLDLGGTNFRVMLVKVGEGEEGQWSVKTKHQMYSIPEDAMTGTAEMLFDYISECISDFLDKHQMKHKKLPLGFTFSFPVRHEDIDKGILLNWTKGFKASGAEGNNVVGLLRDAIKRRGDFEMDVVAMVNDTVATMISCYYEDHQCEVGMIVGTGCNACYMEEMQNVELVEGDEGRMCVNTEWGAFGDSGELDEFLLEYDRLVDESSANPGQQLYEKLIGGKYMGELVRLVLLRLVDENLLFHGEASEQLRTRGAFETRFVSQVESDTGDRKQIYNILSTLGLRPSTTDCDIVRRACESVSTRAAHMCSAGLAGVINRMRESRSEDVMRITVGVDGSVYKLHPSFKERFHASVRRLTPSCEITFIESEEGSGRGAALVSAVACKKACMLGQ
How it was run: (§1)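 Human GK in 25 mM HEPES pH 7.1, 25 mM KCl, 2 mM MgCl2, 1 mM NADP, 1 mM DTT, 2 U/mL G6PDH and 5 mM D-glucose. Compound at 10 µM preincubated 10 min at room temperature. Started with 20 mM ATP (added stock). A340 read every 30 s for 5 min, slope from the first 3 min. Fold over DMSO, or relative scale (DMSO 0, 10 µM reference activator 1). Mean ± SEM, n = 3.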

[3] = molecular target: T1, Hexokinase-4 (Homo sapiens); assay: Activation of human glucokinase assessed as conversion of D-glucose to D-glucose-6-phosphate at 10 uM preincubated for 10 mins followed by 5 mM glucose addition measured for 5 mins at 30 secs time interval by G6PDH/NADP coupled assay relative to control; how it was run: as §1
hERG (KCNH2) = hERG (KCNH2) (Homo sapiens, UniProt Q12809); assay: Inhibition of [3H]-dofetilide binding to human ERG expressed in HEK293 cell membranes at 30 uM after 1 hr by scintillation proximity assay relative to control; conditions: HEK293 cell membranes that express hERG, probe [3H]-dofetilide
hERG (KCNH2), sequence (Q12809 whole entry): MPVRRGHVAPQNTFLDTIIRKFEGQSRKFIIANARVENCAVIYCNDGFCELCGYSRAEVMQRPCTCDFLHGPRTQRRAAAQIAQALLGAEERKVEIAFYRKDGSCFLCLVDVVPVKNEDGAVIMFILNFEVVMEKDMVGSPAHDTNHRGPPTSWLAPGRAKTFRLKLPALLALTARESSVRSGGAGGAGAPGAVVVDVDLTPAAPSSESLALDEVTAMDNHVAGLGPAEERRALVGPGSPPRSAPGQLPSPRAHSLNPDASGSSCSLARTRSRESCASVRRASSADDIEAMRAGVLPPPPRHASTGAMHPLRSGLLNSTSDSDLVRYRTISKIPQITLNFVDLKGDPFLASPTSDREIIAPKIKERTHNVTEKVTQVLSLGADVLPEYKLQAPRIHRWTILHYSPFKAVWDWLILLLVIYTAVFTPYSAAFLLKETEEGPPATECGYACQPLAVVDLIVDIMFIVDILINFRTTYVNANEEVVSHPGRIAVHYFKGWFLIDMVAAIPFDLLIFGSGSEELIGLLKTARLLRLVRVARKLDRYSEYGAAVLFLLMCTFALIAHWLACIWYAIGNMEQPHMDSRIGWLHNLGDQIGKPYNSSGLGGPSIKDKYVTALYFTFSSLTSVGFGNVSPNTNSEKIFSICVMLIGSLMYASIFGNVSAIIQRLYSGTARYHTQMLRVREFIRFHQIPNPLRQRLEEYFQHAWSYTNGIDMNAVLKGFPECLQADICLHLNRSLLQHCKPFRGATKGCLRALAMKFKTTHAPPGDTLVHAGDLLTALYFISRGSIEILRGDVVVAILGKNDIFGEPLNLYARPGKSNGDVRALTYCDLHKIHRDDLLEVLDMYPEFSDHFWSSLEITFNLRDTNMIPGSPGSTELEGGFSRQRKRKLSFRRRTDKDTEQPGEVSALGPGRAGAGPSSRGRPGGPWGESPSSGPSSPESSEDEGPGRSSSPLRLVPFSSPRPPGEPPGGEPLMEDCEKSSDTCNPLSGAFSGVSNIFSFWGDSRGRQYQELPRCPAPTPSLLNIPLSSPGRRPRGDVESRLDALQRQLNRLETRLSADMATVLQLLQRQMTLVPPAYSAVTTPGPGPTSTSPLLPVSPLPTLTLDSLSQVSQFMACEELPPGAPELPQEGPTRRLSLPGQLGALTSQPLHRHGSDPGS
How it was run: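 hERG-HEK293 membranes with 10 nM final [3H]-dofetilide and poly-L-lysine SPA beads in 50 mM Tris-Cl, 1.0 mM MgCl2, 10 mM KCl, pH 7.4. Shaken 1 h, beads settled 3 h, then scintillation counting. Normalized to DMSO (0%) and E-4031 (100% inhibition). Single-point at 30 µM, mean ± SEM, n = 3.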

Mus musculus [4] = assay: Antidiabetic activity in C57BL/6J mouse assessed as reduction in blood glucose AUC (0 to 120 mins) at 30 mg/kg, po dosed 30 minutes prior to glucose challenge by OGTT relative to control; type: functional; design: scale not given: the % may be the effect or the level left
How it was run: (§2)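 Fasted male C57BL/6J or ob/ob mice (8 weeks, n = 8/group) dosed orally in 0.5% methylcellulose 15 or 30 min before a 2 g/kg oral glucose load. Tail vein glucose measured by glucometer at −15 or −30, 0, 20, 40, 60, 90 and 120 min. Incremental glucose AUC0-120 min compared with vehicle. Mean ± SEM, Dunnett's test.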

[5] = Cmax in mouse at 30 mg/kg, po administered as single dose by LC/MS/MS analysis; conditions: in vivo
Mus musculus [6] = assay: Antidiabetic activity in po dosed C57BL/6J mouse assessed as reduction in blood glucose level administered 15 mins prior to glucose challenge measured up to 120 mins post dose by OGTT; type: functional, organism-based; how it was run: as §2
Mus musculus [7] = assay: Antidiabetic activity in C57BL/6J mouse assessed as increase in insulin secretion at 100 mg/kg, po measured up to 60 mins by ELISA; type: functional, organism-based
How it was run: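 Male C57BL/6J mice (8 weeks) fasted 2 h, then dosed orally at time 0 (n = 8/group). Tail vein insulin measured at 0, 30 and 60 min by ultra-sensitive mouse insulin ELISA. Mean ± SEM, Dunnett's test.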

Mus musculus [8] = assay: Antidiabetic activity in ob/ob mouse assessed as reduction in plasma glucose level at 10 to 30 mg/kg, po bid administered for 14 days measured at post last dose by glucometric method; type: functional, organism-based
How it was run: (§3)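 Male ob/ob mice (9 weeks) dosed orally twice daily for 4 weeks, vehicle 0.5% MC. Plasma glucose measured by portable glucometer at 2 and 4 weeks. Liver TG assessed at the end of treatment. Mean ± SEM (n = 10), Dunnett's test versus vehicle.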

Mus musculus [9] = assay: Antidiabetic activity in po dosed C57BL/6J mouse assessed as reduction in blood glucose level administered for 15 to 30 mins prior to glucose challenge measured up to 120 mins post dose by OGTT; type: functional, organism-based; how it was run: as §2
Mus musculus [10] = assay: Antidiabetic activity in po dosed ob/ob mouse assessed as reduction in blood glucose level administered for 15 to 30 mins prior to glucose challenge measured up to 120 mins post dose by OGTT; type: functional, organism-based; how it was run: as §2
Mus musculus [11] = assay: Antidiabetic activity in ob/ob mouse assessed as reduction in plasma glucose level at 10 to 30 mg/kg, po bid administered for 28 days measured at post last dose by glucometric method; type: functional, organism-based; how it was run: as §3

| solubility kinetic [1] | fold change (FC) [2] | fold change (FC) [3] | Structure (SMILES) | inhibition at 1 h, 30 µM (hERG (KCNH2)) | also measured |
| --- | --- | --- | --- | --- | --- |
| 0.98 µM (≈ 0.396 µg/mL) | 0.274 | 3.46 | Cc1sc(C2CCCN2C(=O)CCN)cc1C(=O)Nc1nc2c(s1)CCC2 (stereo unspecified) | – | – |
| – | 0.718 | 8.35 | Cc1sc(C2CCCN2C(=O)CN(C)CC(=O)O)cc1C(=O)Nc1ncc(Cl)s1.Cl (stereo unspecified) | 11% | Activity (Mus musculus [4]): 82% |
| 7.81 µM (≈ 2.74 µg/mL) | 0.293 | 3.67 | Cc1sc(C2CCCN2C(=O)CN)cc1C(=O)Nc1nccs1 (stereo unspecified) | – | – |
| 7.81 µM | 0.65 | 10.4 | Cc1sc([C@@H]2CCCN2C(=O)CN(C)C)cc1C(=O)Nc1ncc(Cl)s1.Cl | 101% | Cmax [5]: > 9 µM; Activity (Mus musculus [6]): Active |
| – | 0.71 | 6.92 | Cc1sc(C2CCCN2C(=O)CN(C)CC(=O)O)cc1C(=O)Nc1ncc(F)s1 (stereo unspecified) | -6% | – |
| 3.91 µM (≈ 1.61 µg/mL) | 0.598 | 6.81 | Cc1sc(C2CCCN2C(=O)CN(C)C)cc1C(=O)Nc1ncc(Cl)s1 (stereo unspecified) | – | – |
| 0.98 µM (≈ 0.354 µg/mL) | 0.235 | 2.96 | Cc1sc(N2CCCCC2=O)cc1C(=O)Nc1nc2c(s1)CCC2 | – | – |
| 15.6 µM (≈ 5.69 µg/mL) | 0.175 | 2.86 | Cc1sc(C2CCCN2C(=O)CCN)cc1C(=O)Nc1nccs1 (stereo unspecified) | – | – |
| 0.98 µM (≈ 0.382 µg/mL) | 0.017 | 1.13 | CC(=O)N1CCCCC1c1cc(C(=O)Nc2nc3c(s2)CCC3)c(C)s1 (stereo unspecified) | – | – |
| 7.81 µM (≈ 2.93 µg/mL) | 0.187 | 2.53 | CC(=O)N1CCCC1c1cc(C(=O)Nc2nc3c(s2)CCC3)c(C)s1 (stereo unspecified) | – | – |
| 1.95 µM | 0.381 | 4.99 | Cc1sc([C@H]2CCCN2C(=O)CN(C)C)cc1C(=O)Nc1ncc(Cl)s1.Cl | – | – |
| 3.91 µM (≈ 1.36 µg/mL) | 0.168 | 2.41 | Cc1sc(N2CCCC2=O)cc1C(=O)Nc1nc2c(s1)CCC2 | – | – |

More lines, now with the values behind:

| Structure (SMILES) | solubility kinetic [1] | fold change (FC) [2] | fold change (FC) [3] | inhibition at 1 h, 30 µM (hERG (KCNH2)) | also measured |
| --- | --- | --- | --- | --- | --- |
| Cc1sc(-c2ccccc2C(=O)NCCO)cc1C(=O)Nc1nc2c(s1)CCC2 | 0.98 µM (≈ 0.419 µg/mL) | 0.373 | 3.89 | – | – |
| CC(=O)NCC(=O)N1CCCC1c1cc(C(=O)Nc2ncc(Cl)s2)c(C)s1 (stereo unspecified) | – | 0.395 | 5.32 | 3% | – |
| Cc1sc(-c2ccccc2C(=O)NCCN(C)C)cc1C(=O)Nc1nc2c(s1)CCC2 | 1.95 µM (≈ 0.887 µg/mL) | 0.428 | 4.31 | – | – |
| Cc1sc(C2CCCN2C(=O)CN(C)S(C)(=O)=O)cc1C(=O)Nc1ncc(Cl)s1 (stereo unspecified) | – | 0.168 | 3.24 | – | – |
| Cc1sc(C2CCCN2C(=O)CN(C)CCCC(=O)O)cc1C(=O)Nc1ncc(F)s1 (stereo unspecified) | – | 0.61 | 6.86 | 78% | – |
| Cc1sc([C@@H]2CCCN2C(=O)CN(C)CCC(=O)O)cc1C(=O)Nc1ncc(F)s1 | – | 0.686 | 7.26 | 49% | – |
| Cc1sc([C@@H]2CCCN2C(=O)[C@H](C)N(C)CC(=O)O)cc1C(=O)Nc1ncc(F)s1 | – | 0.832 | 8.8 | 4% | – |
| Cc1sc(C2CCCN2C(=O)CN(C)C)cc1C(=O)Nc1nccs1 (stereo unspecified) | 7.81 µM (≈ 2.96 µg/mL) | 0.38 | 4.7 | – | – |
| Cc1sc(C2CCCN2C(=O)CNCC(=O)O)cc1C(=O)Nc1ncc(Cl)s1 (stereo unspecified) | – | 0.438 | 4.75 | 28% | – |
| Cc1sc(-c2ccccc2C(N)=O)cc1C(=O)Nc1nc2c(s1)CCC2 | 1.95 µM (≈ 0.748 µg/mL) | 0.699 | 6.23 | – | Cmax [5]: < 1 µM |
| Cc1sc(C2CCCN2C(=O)CNS(C)(=O)=O)cc1C(=O)Nc1ncc(Cl)s1 (stereo unspecified) | – | 0.46 | 6.21 | 16% | – |
| Cc1sc(C2CCCN2C(=O)CN(C)CCC(=O)O)cc1C(=O)Nc1ncc(F)s1.Cl (stereo unspecified) | – | 0.466 | 4.89 | 17% | Activity (Mus musculus [4]): 47% |
| Cc1sc(-c2ccccc2C(=O)NCCC(N)=O)cc1C(=O)Nc1nc2c(s1)CCC2 | 3.91 µM (≈ 1.78 µg/mL) | 0.187 | 2.56 | – | – |
| CCN(CC(=O)O)CC(=O)N1CCC[C@H]1c1cc(C(=O)Nc2ncc(F)s2)c(C)s1 [listing 1 of 2 here] | – | – | – | -1% | – |
| Cc1sc(C2CCCN2C(=O)CN(C)CCCCC(=O)O)cc1C(=O)Nc1ncc(F)s1 (stereo unspecified) | – | 0.619 | 6.95 | 77% | – |
| CCN(CC(=O)O)CC(=O)N1CCC[C@H]1c1cc(C(=O)Nc2ncc(F)s2)c(C)s1 [listing 2 of 2 here] | – | 0.87 | 8.6 | – | Activity (Mus musculus [7]): Active; Activity (Mus musculus [8]): Active; Activity (Mus musculus [9]): Dose-dependent effect; Activity (Mus musculus [10]): Dose-dependent effect; Activity (Mus musculus [11]): Active |
| Cc1sc(-c2ccccc2C(=O)NCCc2nnn[nH]2)cc1C(=O)Nc1nc2c(s1)CCC2 | 31.3 µM (≈ 15 µg/mL) | -0.019 | 0.84 | – | – |
| CC(=O)N(C)CC(=O)N1CCCC1c1cc(C(=O)Nc2ncc(Cl)s2)c(C)s1 (stereo unspecified) | – | 0.118 | 2.57 | – | – |
